Measured values as given in PMC12371875 (Journal of Agricultural and Food Chemistry, 2025).
Converted amounts (≈) assume the structure as drawn.

Key:
rat intestinal maltase = assay: Kinetic study of α-glucosidase inhibition; format: biochemical
Outline: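 Rat intestinal α-glucosidase with test compound in phosphate buffer pH 6.9. Maltose was varied over 2–10 mM, with and without inhibitor, and the mixture was incubated at 37 °C for 10 min. […] Inhibition type came from Lineweaver–Burk plots. Ki and Ki′ came from secondary plots of slopes and intercepts versus inhibitor concentration.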

rat intestinal sucrase = rat intestinal sucrase (Rattus norvegicus, UniProt P23739); assay: Kinetic study of α-glucosidase inhibition; format: biochemical
Chain of rat intestinal sucrase (P23739 whole entry): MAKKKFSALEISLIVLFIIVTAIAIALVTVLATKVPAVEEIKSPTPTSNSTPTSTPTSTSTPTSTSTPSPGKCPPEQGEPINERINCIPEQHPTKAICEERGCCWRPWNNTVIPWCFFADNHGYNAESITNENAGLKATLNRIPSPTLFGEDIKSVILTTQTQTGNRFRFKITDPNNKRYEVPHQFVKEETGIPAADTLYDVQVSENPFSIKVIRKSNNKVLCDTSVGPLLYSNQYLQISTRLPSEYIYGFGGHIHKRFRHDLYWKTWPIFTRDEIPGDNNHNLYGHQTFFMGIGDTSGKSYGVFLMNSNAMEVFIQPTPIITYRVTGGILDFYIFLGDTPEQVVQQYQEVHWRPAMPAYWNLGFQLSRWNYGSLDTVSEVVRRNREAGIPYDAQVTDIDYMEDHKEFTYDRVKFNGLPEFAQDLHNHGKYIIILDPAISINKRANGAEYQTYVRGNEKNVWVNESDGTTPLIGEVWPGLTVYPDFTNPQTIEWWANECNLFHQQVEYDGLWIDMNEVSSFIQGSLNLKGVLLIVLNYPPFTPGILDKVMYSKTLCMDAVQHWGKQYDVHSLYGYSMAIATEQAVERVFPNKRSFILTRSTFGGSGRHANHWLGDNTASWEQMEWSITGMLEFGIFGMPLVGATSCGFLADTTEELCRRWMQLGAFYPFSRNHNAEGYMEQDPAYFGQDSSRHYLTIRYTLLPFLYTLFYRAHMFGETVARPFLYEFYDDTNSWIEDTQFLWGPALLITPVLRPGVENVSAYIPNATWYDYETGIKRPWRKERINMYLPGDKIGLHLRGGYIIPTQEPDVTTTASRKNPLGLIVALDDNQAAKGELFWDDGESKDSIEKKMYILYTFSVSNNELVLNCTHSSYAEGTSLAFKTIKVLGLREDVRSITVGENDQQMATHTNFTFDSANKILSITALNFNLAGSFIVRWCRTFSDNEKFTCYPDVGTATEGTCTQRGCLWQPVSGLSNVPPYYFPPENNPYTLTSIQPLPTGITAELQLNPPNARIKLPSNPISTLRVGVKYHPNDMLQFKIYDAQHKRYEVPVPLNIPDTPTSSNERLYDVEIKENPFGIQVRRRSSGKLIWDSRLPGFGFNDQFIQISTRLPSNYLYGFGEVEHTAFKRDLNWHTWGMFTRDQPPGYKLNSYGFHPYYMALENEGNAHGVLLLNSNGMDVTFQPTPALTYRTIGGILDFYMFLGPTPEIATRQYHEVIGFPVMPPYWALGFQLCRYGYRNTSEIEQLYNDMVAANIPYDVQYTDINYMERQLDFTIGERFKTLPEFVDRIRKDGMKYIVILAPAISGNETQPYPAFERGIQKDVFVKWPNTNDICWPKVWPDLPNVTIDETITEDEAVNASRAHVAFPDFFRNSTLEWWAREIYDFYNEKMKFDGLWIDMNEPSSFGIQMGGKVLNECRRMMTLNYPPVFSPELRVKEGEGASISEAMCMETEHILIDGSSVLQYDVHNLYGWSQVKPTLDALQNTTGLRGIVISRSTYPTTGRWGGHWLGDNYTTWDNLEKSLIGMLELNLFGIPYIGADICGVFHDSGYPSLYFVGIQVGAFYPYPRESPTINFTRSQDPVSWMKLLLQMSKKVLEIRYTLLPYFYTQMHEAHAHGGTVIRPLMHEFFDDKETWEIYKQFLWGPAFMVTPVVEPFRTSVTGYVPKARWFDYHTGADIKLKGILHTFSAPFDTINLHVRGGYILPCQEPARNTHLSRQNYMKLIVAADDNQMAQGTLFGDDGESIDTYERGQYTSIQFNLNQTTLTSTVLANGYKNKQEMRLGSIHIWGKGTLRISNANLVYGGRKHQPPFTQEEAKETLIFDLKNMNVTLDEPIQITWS
Outline: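 Test compound in phosphate buffer pH 6.9 with rat intestinal α-glucosidase. Sucrose was varied over 20–100 mM, with and without inhibitor, and incubated at 37 °C for 40 min. […] Lineweaver–Burk plots gave the inhibition type. Secondary plots of slopes and intercepts against inhibitor concentration gave Ki and Ki′.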

yeast α-glucosidase = conditions: ref Suttithumsatid and co-workers, 2022; cited from earlier work
[1] = dissociation constant of ESI complex, secondary plots

SMILES | Inhibition type, maltase (rat intestinal maltase; Lineweaver–Burk plots, maltose 2–10 mM) | Ki′, maltase (rat intestinal maltase; [1]) [µM] | Inhibition type, sucrase (rat intestinal sucrase; Lineweaver–Burk plots, sucrose 20–100 mM) | Ki′, sucrase (rat intestinal sucrase; [1]) [µM] | IC50, yeast α-glucosidase inhibition (yeast α-glucosidase) [µg/mL]
CCCCCc1cc(O)c2c(c1)OC(C)(C)c1ccc(C)cc1-2 [Compound 15, cannabinol] | Uncompetitive | 196.4 | Uncompetitive | 434.8 | 
C=C(C)[C@@H]1CCC(C)=C[C@H]1c1c(O)cc(CCCCC)cc1O [CBD] |  |  |  |  | 5.5 (≈ 17.5 µM)
